In brackets after ≈: the same amount, converted by molar mass. Activity calls are given as the source filed them.

For data set [1], the system named is Staphylococcus aureus. The experiment in a line: Bactericidal activity against Staphylococcus aureus 209p measured after 4 hrs. The data set is classed as functional. The method, boiled down:
(§1)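 Microbicidal (bactericidal/fungicidal) concentration, killing of microbial cells, determined per literature procedures; tests in duplicate, repeated twice.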

Data set [2] is described as follows: Cytotoxicity against human Chang cells assessed as reduction in cell viability at 0.7 to 11.3 uM by Cytell imaging analysis. The data set is classed as cell-based. The method, boiled down:
(§2)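 WI-38 human embryonic lung and Chang liver cells exposed to compounds at three concentrations each (0.70–47.0 μM range, spanning antimicrobial concentrations); cytotoxicity read as number of viable cells counted.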

For data set [3], the system named is WI-38. The data set is described as follows: Cytotoxicity against human WI38 cells assessed as reduction in cell viability at 0.7 to 11.3 uM by Cytell imaging analysis. The data set is classed as cell-based. The following applies: wi-38, 11.3 µM. Put shortly: as §2
Data set [4] has as its system Trichophyton mentagrophytes var. granulosum. The experiment in a line: (§3) Bactericidal activity against Trichophyton mentagrophytes var. granulosum 1773 measured after 4 hrs. The data set is classed as functional. The method, boiled down:
as §1

Data set [5] concerns Aspergillus niger. The data set is described as follows: Bactericidal activity against Aspergillus niger BKMF-1119 measured after 4 hrs. The data set is classed as functional, organism-based. The method, boiled down:
as §1

For data set [6], the system named is Bacillus cereus. The experiment in a line: Antimicrobial activity against Bacillus cereus ATCC 8035 measured every 24 hrs for 5 days by two-fold serial dilution method. The data set is classed as functional.
Data set [7] has as its system Escherichia coli. The data set is described as follows: Bactericidal activity against Escherichia coli CDC F-50 measured after 4 hrs. The data set is classed as functional. The method, boiled down:
as §1

Data set [8] has as its system Candida albicans. The experiment in a line: Bactericidal activity against Candida albicans 855-653 measured after 4 hrs. The data set is classed as functional. To be noted: 855-653, 4 h. Put shortly:
as §1

Data set [9] concerns Aspergillus niger. The data set is described as follows: Antimicrobial activity against Aspergillus niger BKMF-1119 measured after 14 days by two-fold serial dilution method. The data set is classed as functional, organism-based.
The test system of data set [10] is Pseudomonas aeruginosa. The data set is described as follows: Antimicrobial activity against Pseudomonas aeruginosa ATCC 9027 measured every 24 hrs for 5 days by two-fold serial dilution method. The data set is classed as functional.
Data set [11] has as its system Trichophyton mentagrophytes. The data set is described as follows: Antimicrobial activity against Trichophyton mentagrophytes var. gypseum 1773 measured after 14 days by two-fold serial dilution method. The data set is classed as functional.
Data set [12] concerns Escherichia coli. The data set is described as follows: Antimicrobial activity against Escherichia coli CDC F-50 measured every 24 hrs for 5 days by two-fold serial dilution method. The data set is classed as functional.
In data set [13] the test system is Candida albicans. The experiment in a line: Antimicrobial activity against Candida albicans 855-653 measured after 14 days by two-fold serial dilution method. The data set is classed as functional.
The subject of data set [14] is Bacillus cereus. The data set is described as follows: Bactericidal activity against Bacillus cereus ATCC 8035 measured after 4 hrs. The data set is classed as functional. Put shortly: as §1
Data set [15] has as its system Staphylococcus aureus. The experiment in a line: Antimicrobial activity against Staphylococcus aureus 209p measured every 24 hrs for 5 days by two-fold serial dilution method. The data set is classed as functional.
The test system of data set [16] is Pseudomonas aeruginosa. The experiment in a line: Bactericidal activity against Pseudomonas aeruginosa ATCC 9027 measured after 4 hrs. The data set is classed as functional. The method, boiled down:
as §1

Data set [17] in a line: Antioxidant activity assessed as ABAP free radical scavenging activity by measuring decrease in chemiluminescence intensity at 0.5 mM. The data set is classed as functional. On the set-up: scale not given: the % may be the effect or the level left. Put shortly:
(§4)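 Chemiluminescent radical system of ABAP (2,2′-azobis(2-methylpropionamidine) dihydrochloride) plus luminol in buffer, total 1.000 mL; baseline recorded, then test substance added at 0.25, 0.50 or 1.00 mM; chemiluminescence intensity followed over time and expressed as percent of initial value. Ionol used as reference antioxidant.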

Data set [18] in a line: Antioxidant activity assessed as ABAP free radical scavenging activity by measuring decrease in chemiluminescence intensity at 1 mM. The data set is classed as functional. On the set-up: scale not given: the % may be the effect or the level left. The method, boiled down: as §4
A short description of data set [19]: Cytotoxicity against human Chang cells assessed as reduction in cell viability at 47 uM by Cytell imaging analysis. The data set is classed as cell-based. Put shortly:
as §2

The subject of data set [20] is WI-38. The data set is described as follows: Cytotoxicity against human WI38 cells assessed as reduction in cell viability at 47 uM by Cytell imaging analysis. The following applies: wi-38, 47 µM. The data set is classed as cell-based. The method, boiled down:
as §2

Data set [21] in a line: Antioxidant activity assessed as ABAP free radical scavenging activity by measuring decrease in chemiluminescence intensity at 0.25 mM. The data set is classed as functional. Details: scale not given: the % may be the effect or the level left. The method, boiled down:
as §4

The nature of data set [22]: Antioxidant activity assessed as ABAP free radical scavenging activity by measuring decrease in chemiluminescence intensity at 1 mM measured after 600 secs. On the set-up: scale not given: the % may be the effect or the level left. The data set is classed as functional. The method, boiled down: as §4
Data set [23] is described as follows: as §3. The data set is classed as functional. The following applies: Trichophyton mentagrophytes, 1773, 4 h. The method, boiled down: as §1
Data set [24] is described as follows: Antioxidant activity assessed as ABAP free radical scavenging activity by measuring decrease in chemiluminescence intensity at 0.5 mM measured after 500 secs. The data set is classed as functional. The method, boiled down: as §4
Data set [25] can be described thus: Antioxidant activity assessed as ABAP free radical scavenging activity by measuring decrease in chemiluminescence intensity at 0.25 mM measured after 400 secs. The data set is classed as functional. Put shortly:
as §4

What is called MIC is the smallest concentration in the dilution series that meets the test's criterion for growth inhibition. As for `CCCCCCCCCC[N+](C)(C)CCNC(c1cc(C(C)(C)C)c(O)c(C(C)(C)C)c1)P(=O)(OC(C)C)OC(C)C.[Br-]` (stereo not drawn), the MIC against Staphylococcus aureus [1] came to 5.6 µM; against Bacillus cereus [6] it was 5.6 µM; in the data set with Candida albicans [8], 11.3 µM; in the data set on Candida albicans [13] (855-653, 336 h), 11.3 µM; in the data set on Bacillus cereus [14] (ATCC 8035, 4 h), 90 µM; in the data set on Staphylococcus aureus [15], 2.7 µM. Also, the Activity entry (in data set [2]; in the data set with WI-38 [3]) was “Non-Toxic” in each case. The MIC entry (in data set [4]; in the data set on Aspergillus niger [5]; in the data set on Escherichia coli [7]; in the data set with Aspergillus niger [9]; in the data set on Pseudomonas aeruginosa [10]; in data set [11]) was “inactive” in each case. Moreover, the MIC result in the data set on Escherichia coli [12] and in the data set with Pseudomonas aeruginosa [16] was “inactive” in each case.
As to `CCCCCCCCCC[N+](C)(C)CCNC(c1cc(C(C)(C)C)c(O)c(C(C)(C)C)c1)P(=O)(OCC)OCC.[Br-]` (stereo not drawn), the MIC against Staphylococcus aureus [1] amounted to 2.9 µM; in the data set on Bacillus cereus [6], 2.9 µM; against Escherichia coli [7] (CDC F-50, 4 h) it was 188 µM; with Candida albicans [8], 47 µM; against Pseudomonas aeruginosa [10], 94.1 µM; in the data set on Escherichia coli [12], 94.1 µM. Also, the minimal inhibitory concentration (MIC) in the data set on Candida albicans [13] (855-653, 336 h) was 47 µM; against Bacillus cereus [14] (ATCC 8035, 4 h) it was 2.9 µM; against Staphylococcus aureus [15], 2.9 µM. In addition, the Activity result in data set [2] was “Non-Toxic”; in the data set with WI-38 [3], “Non-Toxic”; in data set [17] it was 26%; in [18], 20%; in data set [19], “Toxic”; in the data set on WI-38 [20], “Toxic”. For the same compound, the Activity in data set [21] worked out at 44%. Besides, the MIC result (in [4]; in the data set on Aspergillus niger [5]; with Aspergillus niger [9]; in data set [11]; with Pseudomonas aeruginosa [16]) was “inactive” each time.
As for `CCOP(=O)(OCC)C(NCCC[N+](C)(C)CC)c1cc(C(C)(C)C)c(O)c(C(C)(C)C)c1` (stereo not drawn), the Activity in [22] was 26%; in data set [17], 26%; in data set [21] it was 44%. The MIC with Staphylococcus aureus [1] is 442 µM; in the data set on Bacillus cereus [6] it was 221 µM; against Candida albicans [8], above 500 µM; with Bacillus cereus [14] (ATCC 8035, 4 h), 221 µM; against Staphylococcus aureus [15], 442 µM. Besides, the MIC result (in [4]; with Aspergillus niger [5]; with Escherichia coli [7]; with Aspergillus niger [9]; in the data set on Pseudomonas aeruginosa [10]; in [11]) was “inactive” in each case. For the same compound, the MIC entry with Escherichia coli [12], in the data set with Candida albicans [13] and in the data set with Pseudomonas aeruginosa [16] was “inactive” each time.
Turning to `CC(=O)N1CCN(c2ccc(OCC3COC(Cn4ccnc4)(c4ccc(Cl)cc4Cl)O3)cc2)CC1` (stereo not drawn) [KETOCONAZOLE], the MIC in [23] was 15.2 µM (≈ 8.08 µg/mL); against Candida albicans [8], 15.2 µM (≈ 8.08 µg/mL); in data set [11] (var. gypseum 1773, 336 h) it was 7.6 µM (≈ 4.04 µg/mL); with Candida albicans [13] (855-653, 336 h), 7.6 µM (≈ 4.04 µg/mL).
As for `CCCCCCCCCC[N+](C)(C)CCCNC(c1cc(C(C)(C)C)c(O)c(C(C)(C)C)c1)P(=O)(OC(C)C)OC(C)C.[Br-]` (stereo not drawn), the Activity in data set [22] was 26%; in data set [2], “Non-Toxic”; in the data set on WI-38 [3] it was “Non-Toxic”; in data set [17], 26%; in data set [21], 44%. The MIC against Staphylococcus aureus [1] was 1.3 µM; in the data set with Bacillus cereus [6], 2.7 µM; in the data set with Escherichia coli [7] (CDC F-50, 4 h) it was 177 µM; in the data set with Candida albicans [8], 11 µM; against Pseudomonas aeruginosa [10], 22 µM; in the data set on Escherichia coli [12], 44.3 µM. In addition, the MIC against Candida albicans [13] (855-653, 336 h) stood at 11 µM; in the data set on Bacillus cereus [14] (ATCC 8035, 4 h) it was 177 µM; with Staphylococcus aureus [15], 0.7 µM; against Pseudomonas aeruginosa [16] (ATCC 9027, 4 h) it was 44.3 µM. For the same compound, the MIC result (in [4]; with Aspergillus niger [5]; with Aspergillus niger [9]; in data set [11]) was “inactive” each time. Besides, the outcome in [24] and in [25] was Active.
With `CCCCCCCCCCCCCCCC[N+](C)(C)CCNC(=O)CCc1cc(C(C)(C)C)c(O)c(C(C)(C)C)c1`, the MIC entry (in the data set on Staphylococcus aureus [1]; in data set [4]; in the data set on Aspergillus niger [5]; with Escherichia coli [7]; in the data set on Aspergillus niger [9]; with Pseudomonas aeruginosa [10]) was “inactive” throughout. For the same compound, the MIC result (in data set [11]; in the data set on Escherichia coli [12]; in the data set on Bacillus cereus [14]; in the data set with Pseudomonas aeruginosa [16]) was “inactive” in each case. In addition, the MIC in the data set on Bacillus cereus [6] is 383 µM; in the data set on Candida albicans [8], 383 µM; against Candida albicans [13] (855-653, 336 h), 383 µM; against Staphylococcus aureus [15], 95.7 µM.

(Values after ChEMBL document CHEMBL4368886, “Design, synthesis, and biological activity of novel ammonium salts containing sterically hindered phenolic fragment and phosphoryl group” (Medchemcomm, 2018).)
